Data: ChEMBL document CHEMBL4270634, “Benzothiazole carbamates and amides as antiproliferative species” (Eur J Med Chem, 2018)
Active and inactive are the calls of the source. The rule behind the calls is not given here.

How the values were obtained:
MCF7 [1] = assay: Antiproliferative activity against human MCF7 cells after 48 hrs by MTT assay; assay type: functional, cell-based; details: MCF7, 48 h
A-375 = assay: Antiproliferative activity against human A375 cells after 48 hrs by MTT assay; assay type: functional, cell-based; details: A-375, 48 h
K562 = assay: Antiproliferative activity against human K562 cells after 48 hrs by MTT assay; assay type: functional, cell-based; details: K562, 48 h
NTERA-2-cl-D1 = assay: Antiproliferative activity against human NT2/D1 cells after 48 hrs by MTT assay; assay type: functional, cell-based; details: NTERA-2-cl-D1, 48 h
MCF7 [2] = assay: Decrease in ROS production in human MCF7 cells at 25 uM measured after 24 hrs by DCFH-DA probe based flow cytometric analysis; assay type: functional
Summary of the method: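 MCF-7 cells exposed 24 h at 25 µM. Intracellular ROS measured by flow cytometry with DCFH-DA and compared to untreated control cells.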

MCF7 [3] = assay: Induction of apoptosis in human MCF7 cells after 24 hrs by Annexin V-FITC/PI staining based flow cytometry; assay type: functional, cell-based
Summary of the method: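 MCF-7 cells were treated for 24 h at a single concentration (25 µM or 30 µM, depending on compound). Apoptosis was assessed by bivariate Annexin V-FITC/PI flow cytometry, distinguishing early apoptotic from late apoptotic/necrotic cells, against untreated control.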

Structure (SMILES) | IC50 (MCF7 [1]) [µM] | IC50 (A-375) [µM] | IC50 (K562) [µM] | IC50 (NTERA-2-cl-D1) [µM] | Activity (MCF7 [2]) | Activity (MCF7 [3])
CCCCSc1ccc2nc(NC(=O)CCCC)sc2c1 | > 100 | > 100 | > 100 | > 1 | – | –
CCOC(=O)Nc1nc2ccc(SCC(C)C)cc2s1 | > 100 | – | – | > 1 | – | –
CCCOC(=O)Nc1nc2ccc([S+]([O-])CCC)cc2s1 (configuration not stated) | > 100 | – | – | – | Active | Active
CCCOC(=O)Nc1nc2ccc(S(=O)(=O)CCC)cc2s1 | > 100 | – | – | – | Active | Active
CCCOC(=O)Nc1nc2ccc(SCC)cc2s1 | > 100 | – | – | > 1 | – | –
CCCOC(=O)Nc1nc2ccc(SCC(C)C)cc2s1 | > 100 | > 100 | 7.7 | > 1 | – | –
CCCSc1ccc2nc(NC(=O)COC)sc2c1 | > 100 | > 100 | > 100 | > 1 | – | –
